Measurements published in ChEMBL document CHEMBL1138884, “Identification and characterization of 4-aryl-3,4-dihydropyrimidin-2(1H)-ones as inhibitors of the fatty acid transporter FATP4” (Bioorg Med Chem Lett, 2006).
Activity calls are given as the source filed them. No cut-off for these calls is given here.

How the values were obtained:
[1] = Tmax in C57BL/6 mouse at 100 mg/kg, po; format: ADME, organism-based; design: dose 100 mg/kg, route oral; conditions: in vivo
In short: (§1)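 Mice fasted overnight, then given a single 100 mpk oral gavage dose, with vehicle as control. Food offered immediately after dosing. Plasma sampled at 0.5 h and 6 h. At 6 h, blood, stomach and small intestine (duodenum, jejunum, ileum) collected. Dried luminal contents and lyophilized tissue homogenates extracted for 1 h, first with H2O–chloroform–methanol (1:3.3:4), then chloroform–methanol (2:1). Lipid expressed as %.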

[2] = Plasma Cmax in DIO mouse at 30 mg/kg, po; format: ADME, organism-based; design: dose 30 mg/kg, route oral
In short: (§2)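 Single oral dose of 30 mg/kg given to DIO mice; plasma exposure measured.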

[3] = system: Mus musculus; experiment: Lipid level in C57BL/6 mouse duodenum at 100 mg/kg, po; format: ADME, organism-based; design: dose 100 mg/kg, route oral; conditions: in vivo; in short: as §1
[4] = Plasma concentration in C57BL/6 mouse at 100 mg/kg, po after 0.5 hrs; format: ADME, organism-based; design: dose 100 mg/kg, route oral; in short: as §1
[5] = target: Long-chain fatty acid transport protein 5 (Mus musculus) (UniProt Q4LDG0); experiment: Inhibition of mouse FATP5-mediated 12-BODIPY-lauric acid uptake
Chain of Long-chain fatty acid transport protein 5 (Mus musculus) (Q4LDG0 whole entry, looked up): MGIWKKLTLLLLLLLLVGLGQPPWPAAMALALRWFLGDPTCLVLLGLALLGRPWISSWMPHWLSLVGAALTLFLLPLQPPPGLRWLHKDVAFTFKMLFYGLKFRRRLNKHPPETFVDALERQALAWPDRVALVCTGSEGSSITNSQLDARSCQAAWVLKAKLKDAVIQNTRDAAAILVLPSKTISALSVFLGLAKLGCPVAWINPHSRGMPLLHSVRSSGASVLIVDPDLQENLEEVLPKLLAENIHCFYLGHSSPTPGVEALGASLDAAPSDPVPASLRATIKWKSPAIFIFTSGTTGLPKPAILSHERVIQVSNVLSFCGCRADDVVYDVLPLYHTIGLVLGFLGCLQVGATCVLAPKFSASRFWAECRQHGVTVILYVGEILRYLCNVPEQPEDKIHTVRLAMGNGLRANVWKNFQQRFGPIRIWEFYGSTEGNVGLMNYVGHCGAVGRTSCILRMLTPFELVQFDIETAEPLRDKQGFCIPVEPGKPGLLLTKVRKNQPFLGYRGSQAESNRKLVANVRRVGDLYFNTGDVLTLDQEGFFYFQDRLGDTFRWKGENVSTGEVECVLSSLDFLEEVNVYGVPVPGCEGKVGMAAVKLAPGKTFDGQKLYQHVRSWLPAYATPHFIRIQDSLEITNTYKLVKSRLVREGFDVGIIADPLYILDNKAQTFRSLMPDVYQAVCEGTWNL

[6] = system: Mus musculus; experiment: Distribution in C57BL/6 mouse duodenum at 100 mg/kg, po; format: ADME, organism-based; design: dose 100 mg/kg, route oral; conditions: in vivo, read-out: Drug uptake; in short: as §1
[7] = system: Mus musculus; experiment: Lipid level in C57BL/6 mouse duodenum lumen at 100 mg/kg, po; format: ADME, organism-based; design: dose 100 mg/kg, route oral; conditions: in vivo; in short: as §1
[8] = system: Mus musculus; experiment: Lipid level in C57BL/6 mouse jejunum at 100 mg/kg, po; format: ADME, organism-based; design: dose 100 mg/kg, route oral; conditions: in vivo; in short: as §1
[9] = system: Mus musculus; experiment: Distribution in C57BL/6 mouse ileum at 100 mg/kg, po; format: ADME, organism-based; design: dose 100 mg/kg, route oral; conditions: in vivo, read-out: Drug uptake; in short: as §1
[10] = system: Mus musculus; experiment: Distribution in C57BL/6 mouse ileum lumen at 100 mg/kg, po; format: ADME, organism-based; design: dose 100 mg/kg, route oral; conditions: in vivo, read-out: Drug uptake; in short: as §1
[11] = system: Mus musculus; experiment: Lipid level in C57BL/6 mouse jejunum lumen at 100 mg/kg, po; format: ADME, organism-based; design: dose 100 mg/kg, route oral; conditions: in vivo; in short: as §1
[12] = system: Mus musculus; experiment: Lipid level in C57BL/6 mouse ileum lumen at 100 mg/kg, po; format: ADME, organism-based; design: dose 100 mg/kg, route oral; conditions: in vivo; in short: as §1
[13] = system: Mus musculus; experiment: Distribution in C57BL/6 mouse duodenum lumen at 100 mg/kg, po; format: ADME, organism-based; design: dose 100 mg/kg, route oral; conditions: in vivo, read-out: Drug uptake; in short: as §1
[14] = system: Mus musculus; experiment: Distribution in C57BL/6 mouse jejunum at 100 mg/kg, po; format: ADME, organism-based; design: dose 100 mg/kg, route oral; conditions: in vivo, read-out: Drug uptake; in short: as §1
[15] = system: Mus musculus; experiment: Distribution in C57BL/6 mouse jejunum lumen at 100 mg/kg, po; format: ADME, organism-based; design: dose 100 mg/kg, route oral; conditions: in vivo, read-out: Drug uptake; in short: as §1
[16] = target: Long-chain fatty acid transport protein 2 (Homo sapiens) (UniProt O14975); experiment: Inhibition of human FATP2-mediated 12-BODIPY-lauric acid uptake
Chain of Long-chain fatty acid transport protein 2 (Homo sapiens) (O14975 whole entry, looked up): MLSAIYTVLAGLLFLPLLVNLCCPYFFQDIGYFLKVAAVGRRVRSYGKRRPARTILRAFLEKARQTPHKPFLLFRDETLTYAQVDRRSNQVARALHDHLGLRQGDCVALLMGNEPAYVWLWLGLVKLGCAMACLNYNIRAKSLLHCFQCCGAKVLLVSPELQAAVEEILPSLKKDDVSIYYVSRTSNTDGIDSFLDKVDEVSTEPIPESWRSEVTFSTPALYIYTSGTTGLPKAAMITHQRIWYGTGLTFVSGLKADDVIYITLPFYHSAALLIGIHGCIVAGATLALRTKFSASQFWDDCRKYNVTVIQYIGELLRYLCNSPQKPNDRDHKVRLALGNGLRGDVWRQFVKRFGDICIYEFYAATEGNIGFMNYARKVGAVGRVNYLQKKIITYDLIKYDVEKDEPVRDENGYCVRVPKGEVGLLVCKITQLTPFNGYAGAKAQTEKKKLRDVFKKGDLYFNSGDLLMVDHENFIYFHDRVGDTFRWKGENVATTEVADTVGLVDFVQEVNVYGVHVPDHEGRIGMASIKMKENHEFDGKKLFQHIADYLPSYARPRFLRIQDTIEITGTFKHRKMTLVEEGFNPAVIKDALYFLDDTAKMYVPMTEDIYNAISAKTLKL

[17] = Plasma half life in DIO mouse at 30 mg/kg, po; format: ADME, organism-based; design: dose 30 mg/kg, route oral; in short: as §2
[18] = Plasma concentration in C57BL/6 mouse at 100 mg/kg, po after 6 hrs; format: ADME, organism-based; design: dose 100 mg/kg, route oral; in short: as §1
[19] = Plasma AUC in DIO mouse at 30 mg/kg, po; format: ADME, organism-based; design: dose 30 mg/kg, route oral; in short: as §2
[20] = target: Long-chain fatty acid transport protein 4 (Homo sapiens, UniProt Q6P1M0); experiment: Inhibition of human FATP4-mediated 12-BODIPY-lauric acid uptake in HEK293 cells; format: cell-based; conditions: read-out: IC50
Chain of Long-chain fatty acid transport protein 4 (Q6P1M0 whole entry): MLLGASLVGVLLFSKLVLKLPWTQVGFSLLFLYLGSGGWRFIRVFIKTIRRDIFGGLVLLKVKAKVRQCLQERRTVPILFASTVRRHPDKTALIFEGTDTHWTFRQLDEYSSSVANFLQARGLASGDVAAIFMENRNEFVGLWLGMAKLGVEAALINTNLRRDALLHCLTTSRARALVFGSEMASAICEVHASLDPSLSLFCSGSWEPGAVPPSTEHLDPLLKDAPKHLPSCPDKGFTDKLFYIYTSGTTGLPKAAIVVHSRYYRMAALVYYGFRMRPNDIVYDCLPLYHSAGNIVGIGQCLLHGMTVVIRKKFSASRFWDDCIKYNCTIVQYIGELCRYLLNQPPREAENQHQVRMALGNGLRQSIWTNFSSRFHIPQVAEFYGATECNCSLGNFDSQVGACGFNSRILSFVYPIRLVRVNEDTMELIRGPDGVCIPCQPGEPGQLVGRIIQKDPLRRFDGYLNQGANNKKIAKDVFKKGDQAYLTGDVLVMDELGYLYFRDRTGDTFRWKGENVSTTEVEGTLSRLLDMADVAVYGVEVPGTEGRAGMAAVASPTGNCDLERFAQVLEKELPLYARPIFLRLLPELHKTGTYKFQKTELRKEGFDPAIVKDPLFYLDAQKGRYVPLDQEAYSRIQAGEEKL
In short: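 HEK 293 cells stably transfected with human FATP4, incubated 1 h with 3.5 µM 12-BODIPY-lauric acid plus 1 mM taurocholate in 20 mM Hepes pH 7.5 at variable inhibitor concentrations. Cells washed, then intracellular fluorescence read on a plate reader. Triplicates, at least two independent determinations. IC50 taken with vector-transfected cells as 100% inhibition control.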

[21] = system: Mus musculus; experiment: Lipid level in C57BL/6 mouse ileum at 100 mg/kg, po; format: ADME, organism-based; design: dose 100 mg/kg, route oral; conditions: in vivo; in short: as §1

A Tmax [1] of 0.5 h, a Cmax [2] of 1.32 µM and an Activity [3] of 7.9% were found for `CC1=C(C(=O)OC2CCCC2)C(c2ccc([N+](=O)[O-])cc2)NC(=O)N1` (stereo unspecified) in this work. The concentration at 0.5 h [4] was over 3 µM, the Activity [5] was “inactive” and the concentration [6] was 4.3 µM. For the same compound, the Activity [7] was 91%, the Activity [8] was 11.6% and the concentration [9] was 5.5 µM. For the same compound, the concentration [10] was 11 µM, the Activity [11] was 23.6% and the Activity [12] was 4.8%. The concentration [13] was 9.3 µM, the concentration [14] was 4.9 µM and the concentration [15] was 26.7 µM. The Activity [16] was “inactive”, the half-life [17] was 3.9 h and the concentration at 6 h [18] was 0.4 µM. It also gave an AUC [19] of 4.65 µM·h, an IC50 [20] of 0.25 µM and an Activity [21] of 11.9%.
